CFTR F508del cor: CFTR F508del correction in bronchial cells. CFBE cells, YFP halide quenching; stimulated with forskolin plus potentiator P3; % fluorescence drop versus neutral controls. activity (quench increase), % at 7.58 µM. 350,000 tested, 0.36% active. AID 720511;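 active = mean added fluorescence quench of at least 8% versus neutral control, with both replicates also reaching 8%; inconclusive = only one of the mean or replicate conditions met; inactive = mean below 8% and not both replicates reaching 8%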;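 also: cells transiently co-express mutant CFTR-F508del with the halide-sensitive YFP; corrector assay measuring rescue of mutant channel to the surface after 24 h compound exposure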
S100A4 inh HTS: blocks human S100A4 binding to myosin IIA peptide; S100A4/TAMRA-MyoIIA peptide fluorescence polarization; inhibition, % at 10.7 µM; 360,000 tested, 0.14% active; AID 652163;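 active = mean inhibition of at least 70% across replicates, with every replicate also reaching that level; inconclusive = mean inhibition reaches 70% but some replicates fall short; inactive = mean inhibition below 70%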
Target sequence (P26447 whole entry, looked up): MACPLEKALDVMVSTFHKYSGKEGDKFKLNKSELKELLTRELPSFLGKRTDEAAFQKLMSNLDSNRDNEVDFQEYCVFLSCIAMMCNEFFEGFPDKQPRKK
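Material: S100A4 monomer protein / Buffer or medium: 50 mM HEPES pH 7.2, 10 mM CaCl2, 100 mM KCl / Times: 5 min incubation before reading / Benchmarks: neutral control DMSO, positive control TFP / Reagent: labelled myosin peptide probe, 5 nM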
FGF22 binding: FGF22 (human) thermal shift binding | Q9HCT0 | recombinant FGF22 thermal shift, SYPRO orange fluorescence; percent of sucrose octasulfate shift, DMSO zero | activity (Tm shift, normalised), % at 9.99 µM | 340,000 tested, 1.5% active | AID 651658;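 active = mean Tm shift, scaled 0 neutral to 100 positive control, at about 1.3% or above, every replicate too, limit read from the data; inconclusive = no clear call, values can overlap the other calls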
dFosB act: enhances mouse delta FosB homodimer DNA binding; purified delta FosB, TAMRA-CDK5 oligo fluorescence polarization; percent of positive-control signal above neutral wells; activation, % at 25 µM; 340,000 tested, 0.99% active;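 active = mean activation above about 17%, with every replicate also reaching it, limit read from the data, passing the limit was not always enough; inconclusive = only one of the two conditions met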
Target sequence (P13346 whole entry, looked up): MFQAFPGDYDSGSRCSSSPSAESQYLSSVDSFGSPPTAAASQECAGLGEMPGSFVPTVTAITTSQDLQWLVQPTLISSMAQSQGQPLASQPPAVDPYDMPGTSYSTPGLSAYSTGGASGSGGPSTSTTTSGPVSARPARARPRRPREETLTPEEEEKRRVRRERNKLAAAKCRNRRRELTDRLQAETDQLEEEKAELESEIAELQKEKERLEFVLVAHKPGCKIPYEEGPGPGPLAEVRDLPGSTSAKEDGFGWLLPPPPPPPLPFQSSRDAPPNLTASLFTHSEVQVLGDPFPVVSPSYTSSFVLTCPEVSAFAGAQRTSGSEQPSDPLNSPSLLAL
* = called active by the depositor. Hits are enriched below; roughly 2.2% of the tested compounds scored in any of these assays.

For CC(C)NC(=O)N(C)C[C@@H]1Oc2c(NC(=O)Nc3cccc4ccccc34)cccc2C(=O)N([C@H](C)CO)C[C@H]1C the results were CFTR F508del cor 0, S100A4 inh HTS 101* and FGF22 binding -1.
For C[C@H](CO)N1C[C@H](C)[C@@H](CN(C)C(=O)Nc2cccc3ccccc23)OCCCC[C@H](C)Oc2ccc(NC(=O)Nc3ccc4c(c3)OCO4)cc2C1=O the results were CFTR F508del cor 0, S100A4 inh HTS -19 and FGF22 binding 1.7*.
Screening O=C(Nc1ccccc1)Nc1cc(OCC(F)(F)F)cc(OCC(F)(F)F)c1 returned CFTR F508del cor 2, S100A4 inh HTS -3, FGF22 binding 44* and dFosB act -1.
`COc1cc2sc3cc(NCC[C@@H]4CCCN4C)ccc3c(=O)c2cc1OC` gave CFTR F508del cor 4, S100A4 inh HTS 5, FGF22 binding -1 and dFosB act 30*.
Screening CC(C)CN1CCN(Cc2cccn2-c2cccnc2)CC1CCO (configuration not stated) returned CFTR F508del cor 1, S100A4 inh HTS 7, FGF22 binding 43* and dFosB act 0.
O=C(NC[C@@H]1N[C@@H](CO)[C@@H]1c1ccccc1)C1CC1 was read as CFTR F508del cor -2, S100A4 inh HTS -2 and FGF22 binding 0.
CC(C)(C)N1CC(C(=O)Nc2ccc(C(N)=O)cc2)CC1=O (configuration not stated) was read as CFTR F508del cor 0, S100A4 inh HTS 0 and FGF22 binding 44*.
COc1ccc(/C=C/C(=O)Nc2cccc(S(=O)(=O)N3CCOCC3)c2)cc1OC was read as CFTR F508del cor 1, S100A4 inh HTS -1, FGF22 binding 0 and dFosB act 9.
Screening O=C(/C=C/c1ccco1)Nc1ccc(C(=O)N2CCOCC2)cc1 returned dFosB act -8.
For COc1ccc(CN(C)C[C@@H]2Oc3ccc(NC(=O)Cc4cn(C)c5ccccc45)cc3CC(=O)N([C@@H](C)CO)C[C@@H]2C)cc1 the results were CFTR F508del cor 3, S100A4 inh HTS 0 and FGF22 binding 0.
For Cc1ccc(-c2nc(NCCCO)c3ccccc3n2)cc1 the results were S100A4 inh HTS 3, FGF22 binding 0 and dFosB act -27.
`O=C(COC(=O)Cc1ccsc1)Nc1cccc(F)c1` gave CFTR F508del cor 16*, S100A4 inh HTS 16, FGF22 binding 0 and dFosB act 2.
N#CCCN(C(=O)CN1c2cccc3cccc(c23)S1(=O)=O)c1ccccc1 was read as CFTR F508del cor -4, S100A4 inh HTS 0, FGF22 binding 43* and dFosB act 2.
Screening C[C@H](CO)N1C[C@H](C)[C@@H](CN(C)Cc2ccncc2)Oc2ccc(NC(=O)Nc3ccc4c(c3)OCO4)cc2CC1=O returned CFTR F508del cor -1, S100A4 inh HTS 7 and FGF22 binding 0.
`COc1ccc(Cl)cc1C(=O)OCC(=O)c1c(N)n(C)c(=O)n(C)c1=O` gave CFTR F508del cor 2, S100A4 inh HTS 1 and FGF22 binding 0.
Screening COc1cc2oc(=O)cc(C)c2c(OC)c1OC returned CFTR F508del cor 4, S100A4 inh HTS 0, FGF22 binding 43* and dFosB act -12.
COc1ccc(C2NCCc3c2[nH]c2ccccc32)cc1CN1CCc2cc(OC)c(OC)cc2C1C (configuration not stated) was read as dFosB act 63*.
Screening CN(C[C@@H]1N[C@H](CO)[C@@H]1c1ccc(C2=CCCC2)cc1)S(C)(=O)=O returned CFTR F508del cor -7, S100A4 inh HTS -1 and FGF22 binding -1.
For O=C(CSc1nnnn1-c1cccc2ccccc12)NC(C(=O)O)(c1ccccc1)c1ccccc1 the results were CFTR F508del cor 1, S100A4 inh HTS 1 and dFosB act -5.
For COc1ccc(C(=O)Cc2ccc(OC)c(OC)c2)cc1 the results were dFosB act 1.
For COc1ccc(C(CNC(=O)c2oc3ccc(OC)cc3c2C)N2CCCC2)cc1 (configuration not stated) the results were CFTR F508del cor -2, S100A4 inh HTS -5, FGF22 binding 0 and dFosB act 10.
For C[C@@H]1CCCCO[C@@H](CN(C)C(=O)CCC(F)(F)F)[C@@H](C)CN([C@H](C)CO)C(=O)c2cc(NC(=O)CCCN(C)C)ccc2O1 the results were CFTR F508del cor -3 and FGF22 binding 0.
For Cc1ccc(NC(=O)CN2C(=O)c3ccccc3C2=O)cc1 the results were CFTR F508del cor 4, S100A4 inh HTS -2, FGF22 binding 0 and dFosB act 2.
Screening CC(C)(C)NC(=O)CN(C(=O)CNS(=O)(=O)c1ccccc1)c1ccc2c(c1)OCCO2 returned dFosB act -8.
For CC(=O)Oc1ccc2oc(=O)c3c(c2c1)CCCN3C(=O)CN1CCOCC1 the results were CFTR F508del cor -3, S100A4 inh HTS -5, FGF22 binding 43* and dFosB act 2.
For COc1ccc(C=O)cc1Cn1c(=O)n(CCC(=O)NCc2ccco2)c(=O)c2sccc21 the results were CFTR F508del cor 2, S100A4 inh HTS 10, FGF22 binding 0 and dFosB act 94*.
Screening O=C(COC(=O)c1ccc(O)cc1)NCc1ccc2c(c1)OCO2 returned CFTR F508del cor 3, S100A4 inh HTS -5, FGF22 binding 1 and dFosB act -2.
COc1ccc(-c2ccc([C@@H]3[C@H](CO)N4CCCCN(C(=O)NC(C)C)C[C@@H]34)cc2)cc1 was read as CFTR F508del cor 0, S100A4 inh HTS -1 and FGF22 binding 0.
Screening Cn1c(Cn2c(=O)sc3ccccc32)nnc1SCC(=O)Nc1ccc2c(c1)OCO2 returned CFTR F508del cor -3, S100A4 inh HTS -1, FGF22 binding 44* and dFosB act 6.
C[C@@H]1CN([C@@H](C)CO)C(=O)c2cc(NC(=O)C3CCCCC3)ccc2O[C@@H](C)CCCCO[C@@H]1CN(C)Cc1ccc2c(c1)OCO2 was read as CFTR F508del cor 3, S100A4 inh HTS -1 and FGF22 binding 0.
For Cc1cc(-c2ccccc2)nc(N(C)NC(=O)C2CC2)c1S(C)(=O)=O the results were CFTR F508del cor 8.5*, S100A4 inh HTS -3, FGF22 binding 0 and dFosB act -9.
For OCCNC(=S)Nc1ccc(Cl)c(Cl)c1 the results were CFTR F508del cor 0, S100A4 inh HTS -2, FGF22 binding 1.4* and dFosB act 5.
CCN(CC)CCOC(=O)c1ccc(N/C=C(/C#N)c2nc(-c3cc4ccccc4oc3=O)cs2)cc1 was read as CFTR F508del cor 0, S100A4 inh HTS -6, FGF22 binding 0 and dFosB act 39*.
For CC(C)NC(=O)Nc1ccc2c(c1)C(=O)N([C@@H](C)CO)C[C@@H](C)[C@@H](CN(C)C(=O)NC(C)C)O2 the results were CFTR F508del cor -2, S100A4 inh HTS 6 and FGF22 binding 0.

Bioassay records as filed in PubChem.
